Screens: PubChem BioAssay, several laboratories
A selection: hits, their analogues and other compounds. The true share with any hit is near 5.3%.
CSC inhib: cancer stem cell inhibition | cancer stem cell-like cells viability, luminescence | 300,000 tested, 1.1% active | inhibition, % at 7.5 µM; in the data active means inhibition above about 75%; inconclusive means no clear call, values can overlap the other calls; tested in HMLE shEcad cells
T cruzi inh: blocks replication of Trypanosoma cruzi | T. cruzi beta-gal in NIH3T3, luminescence, 90 h | inhibition, % (no concentration beside the values) | 300,000 tested, 1.4% active | AID 1885;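 active means mean inhibition across valid replicates above about 55%, limit read from the data; inconclusive means mean below that limit but half or more replicates reach it; inactive means mean below it, under half of replicates reach it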;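 further: signal also drops with host cell toxicity which is not excluded here; 0% = plate median of DMSO wells and 100% = zero luminescence signal; higher percent means less beta-gal luminescence so fewer parasites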
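Incubation – ≥90 h infection period, 3 h prior cell attachment · System – NIH/3T3 fibroblasts plus reporter T. cruzi · Doses – compound pinned at 50 nL/well, DMSO · Read-out basis – percent inhibition of parasite-derived β-gal signal · Signal – luminescent β-galactosidase signal after 60 min lysis · Also added – 5000 T. cruzi trypomastigotes/well · Medium – Low-serum DMEM with 2% FBS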
NLRP3 yeast inh: inhibitors of NALP3 inflammasome in yeast. 330,000 tested, 0.39% active. AID 2825. Yeast reconstituted NLRP3/ASC/caspase-1, beta-gal luminescence, 24 h. inhibition, % at 10 µM;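 active means inhibition of 50% or more; inactive means inhibition below 50%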;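 further: plate controls were induced DMSO wells for no effect and uninduced yeast grown without galactose for full effect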
Mdm2 MdmX PPI: disrupts the human Mdm2-MdmX interaction. O15151+Q00987. SaOS-2 split-luciferase Mdm2/MdmX complementation, luminescence. inhibition, % at 8 µM. 330,000 tested, 3% active;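 active means inhibition of at least 50% at 8 µM in the primary screen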
Target sequence (O15151 whole entry, looked up): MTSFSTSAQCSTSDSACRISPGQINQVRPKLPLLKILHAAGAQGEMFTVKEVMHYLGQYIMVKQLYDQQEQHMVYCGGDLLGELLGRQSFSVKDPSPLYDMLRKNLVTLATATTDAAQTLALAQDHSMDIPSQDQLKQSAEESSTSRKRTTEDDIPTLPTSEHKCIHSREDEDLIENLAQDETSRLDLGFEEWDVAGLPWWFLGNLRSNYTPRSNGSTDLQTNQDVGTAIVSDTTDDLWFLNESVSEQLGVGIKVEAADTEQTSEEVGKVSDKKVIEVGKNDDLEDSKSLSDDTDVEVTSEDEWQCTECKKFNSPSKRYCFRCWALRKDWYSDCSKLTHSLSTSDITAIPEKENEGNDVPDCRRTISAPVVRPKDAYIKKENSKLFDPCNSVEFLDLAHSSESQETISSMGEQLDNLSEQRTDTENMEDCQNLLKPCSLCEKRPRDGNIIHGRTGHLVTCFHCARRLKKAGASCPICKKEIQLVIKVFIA
Target sequence (Q00987 whole entry, looked up): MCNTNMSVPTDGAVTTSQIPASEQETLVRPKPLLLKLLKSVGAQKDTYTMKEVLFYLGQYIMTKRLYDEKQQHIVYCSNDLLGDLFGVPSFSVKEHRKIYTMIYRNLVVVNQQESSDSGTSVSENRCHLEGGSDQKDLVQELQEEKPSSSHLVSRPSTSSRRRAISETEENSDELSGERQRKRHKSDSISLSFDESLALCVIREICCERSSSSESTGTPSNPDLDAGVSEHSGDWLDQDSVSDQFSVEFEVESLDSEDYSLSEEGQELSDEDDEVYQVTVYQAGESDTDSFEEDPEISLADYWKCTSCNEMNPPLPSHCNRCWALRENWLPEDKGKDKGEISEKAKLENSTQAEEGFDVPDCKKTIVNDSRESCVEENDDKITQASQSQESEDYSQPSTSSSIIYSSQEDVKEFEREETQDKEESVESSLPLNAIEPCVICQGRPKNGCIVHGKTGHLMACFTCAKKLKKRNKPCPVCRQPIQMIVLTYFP
Beta apoptosis: blocks beta cell apoptosis. INS-1E cytokine-induced death, ATP luminescence, 48 h; percent of positive-control rescue, neutral wells zero. protection from apoptosis, % (test concentration not listed). 300,000 tested, 0.8% active. AID 435005;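 active means Every replicate reaches about 75%, or at least half do and their mean reaches it too, limit read from the data; inconclusive means At least half of replicates reach the limit but their mean does not; inactive means Under half of replicates reach the limit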;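 further: 0% = cytokine-treated negative control wells and 100% = positive control rescue; higher means more ATP so stronger rescue from cytokine killing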
Calb FLC: affects C. albicans growth with fluconazole; C. albicans CaCi-2 (fluconazole-resistant clinical isolate) + fluconazole, Alamar Blue growth, 48 h; growth inhibition, % (concentration not given with the values); 300,000 tested, 0.57% active;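 active means growth inhibition above about 58% in most replicates, limit read from the data, passing the limit was not always enough; inconclusive means exactly half the replicates above a set limit; inactive means most replicates below a set limit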;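 further: all wells also contain fluconazole at 8 µg/ml as a sub-toxic cotreatment; 0% = median of DMSO wells and 100% = median of geldanamycin control wells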
Active calls of the source: *.

Screening COc1ccccc1N=c1oc2cc(O)ccc2cc1C(N)=O returned CSC inhib inconclusive, T cruzi inh -8.4, NLRP3 yeast inh 21.9, Mdm2 MdmX PPI 24.3, Beta apoptosis 16.7 and Calb FLC inconclusive.
`Cc1ccc(N=Nc2ccc(O)c3ncccc23)cc1` gave CSC inhib 99.3*, T cruzi inh 57.3*, Beta apoptosis 101.9* and Calb FLC inconclusive.
CCn1cc(C(=O)OCC(=O)Nc2cccc(Cl)c2Cl)c(=O)c2ccc(C)nc21 was read as T cruzi inh -3.5, NLRP3 yeast inh 28.8, Mdm2 MdmX PPI -12.6, Beta apoptosis -1.1 and Calb FLC 105.7*.
`Cc1cc(O)c(/C=N/Nc2ccc(F)cc2)c(=O)o1` gave CSC inhib 15.8, T cruzi inh 13.4, NLRP3 yeast inh 16.2, Mdm2 MdmX PPI -14.7, Beta apoptosis -1.9 and Calb FLC 121.5*.
For O=C(CSc1cn(CCNC(=O)c2c(F)cccc2F)c2ccccc12)NCC1CCCO1 (configuration not stated) the results were CSC inhib -1.7, T cruzi inh -5.7, NLRP3 yeast inh 3.2, Mdm2 MdmX PPI 15.7, Beta apoptosis 0.7 and Calb FLC 2.7.
CC(C)c1ccccc1NC(=O)c1ccco1 was read as CSC inhib 5.0, T cruzi inh 0.0, NLRP3 yeast inh -25.1, Mdm2 MdmX PPI 2.0, Beta apoptosis -0.7 and Calb FLC 4.4.
Screening CCOc1ccc(-c2c[n+]3c(n2-c2ccccc2)CCCCC3)cc1 returned CSC inhib 40.4, T cruzi inh 66.2*, NLRP3 yeast inh -3.5, Mdm2 MdmX PPI 29.8, Beta apoptosis 97.8* and Calb FLC inconclusive.
Screening CCCCN(CC)CCCNC(=O)C1CCN(c2ncnc3c2sc2cccc(F)c23)CC1 returned CSC inhib 11.3, T cruzi inh 70.5*, NLRP3 yeast inh 8.6, Mdm2 MdmX PPI 26.6, Beta apoptosis -0.4 and Calb FLC 6.9.
Screening CC1(C)CC1C(=O)Nc1ccc([N+](=O)[O-])cc1Br (configuration not stated) returned CSC inhib 0.0, T cruzi inh -6.7, NLRP3 yeast inh 7.1, Mdm2 MdmX PPI 22.1, Beta apoptosis 0.7 and Calb FLC 8.5.
`CN(Cc1cccc(F)c1)C(=O)CN1CCN(S(=O)(=O)c2ccc3c(c2)OCCCO3)CC1` gave NLRP3 yeast inh 13.2, Mdm2 MdmX PPI 11.3 and Beta apoptosis 2.6.
Screening CC(C)S(=O)(=O)c1nsc2nc(=O)c(/C=C3\C=Nc4ccccc43)c(N)n12 returned CSC inhib -2.8, T cruzi inh 4.4, NLRP3 yeast inh 23.5, Mdm2 MdmX PPI 3.8, Beta apoptosis 0.9 and Calb FLC 6.1.
For O=C(c1ccc([N+](=O)[O-])cc1)c1cc2ccc(O)cc2oc1=O the results were CSC inhib 0.6, T cruzi inh -6.0, NLRP3 yeast inh 14.1, Mdm2 MdmX PPI 17.0, Beta apoptosis -2.3 and Calb FLC 3.6.
Screening Cc1cccc2cc(CN(Cc3cccs3)Cc3nnnn3Cc3ccccc3)c(=O)[nH]c12 returned CSC inhib -15.4, T cruzi inh 63.2*, NLRP3 yeast inh 12.8, Mdm2 MdmX PPI 27.3, Beta apoptosis 7.6 and Calb FLC 21.4.
For CN1CCN(CCCNC(=O)c2ccc(/C=C3\Sc4ccccc4N(Cc4ccccc4F)C3=O)cc2)CC1 the results were T cruzi inh 68.6* and Calb FLC 29.5.
Screening COC(=O)N/N=C(\C)c1ccc(C)c([N+](=O)[O-])c1 returned CSC inhib 3.7, T cruzi inh 5.6, NLRP3 yeast inh 13.6, Mdm2 MdmX PPI 9.4, Beta apoptosis -3.7 and Calb FLC -4.3.
For O=C(Oc1c(CN2CCOCC2)cc(Cl)c2cccnc12)c1ccccc1Cl the results were CSC inhib 20.1, T cruzi inh 50.9, NLRP3 yeast inh 40.7, Mdm2 MdmX PPI 41.0, Beta apoptosis 21.8 and Calb FLC 100.0*.
For CNC(=O)C(=O)NCC1CCCN1S(=O)(=O)c1cccs1 (configuration not stated) the results were CSC inhib -0.4, T cruzi inh 5.1, NLRP3 yeast inh 7.2, Mdm2 MdmX PPI -17.3, Beta apoptosis -1.8 and Calb FLC -1.6.
O=S1(=O)CCC(NS(=O)(=O)c2ccc3ccccc3c2)C1 (configuration not stated) was read as T cruzi inh -6.0, NLRP3 yeast inh 21.0, Mdm2 MdmX PPI 19.0, Beta apoptosis -2.4 and Calb FLC 13.4.
`COc1ccc(C(CNC(=O)c2oc3ccc(Br)cc3c2C)N2CCCCC2)cc1` (configuration not stated) gave CSC inhib -2.7, T cruzi inh 54.6*, NLRP3 yeast inh 23.1, Mdm2 MdmX PPI 8.3, Beta apoptosis -11.1 and Calb FLC -3.6.
For COc1ccc(/C=C/c2ccncc2)cc1 the results were CSC inhib 7.9, T cruzi inh 73.7*, NLRP3 yeast inh 6.6, Mdm2 MdmX PPI -36.3, Beta apoptosis -1.2 and Calb FLC -28.0.
`O=C(N/N=C/c1ccc([N+](=O)[O-])o1)c1cn(-c2ccccc2)nc1-c1ccccc1` gave CSC inhib 6.1, T cruzi inh 59.9*, NLRP3 yeast inh -9.4, Mdm2 MdmX PPI 36.0, Beta apoptosis 18.8 and Calb FLC 10.0.
COc1ccc(/C=N/N=C/c2ccc(OC)cc2)cc1 was read as CSC inhib -6.8, T cruzi inh -23.9, NLRP3 yeast inh 19.5, Mdm2 MdmX PPI 10.9, Beta apoptosis -12.8 and Calb FLC 8.0.
For Cc1ccc(C)c(NC(=O)c2cccc(Oc3ccc([N+](=O)[O-])cc3Cl)c2)c1 the results were CSC inhib 49.8, T cruzi inh 55.2*, NLRP3 yeast inh 9.4, Mdm2 MdmX PPI 24.3, Beta apoptosis -4.7 and Calb FLC 25.1.
CCC(c1nnnn1Cc1ccco1)N1CCN(c2cc(Cl)ccc2C)CC1 (configuration not stated) was read as CSC inhib 94.3*, T cruzi inh 26.7, NLRP3 yeast inh -6.3, Mdm2 MdmX PPI -6.2, Beta apoptosis 0.7 and Calb FLC -1.5.
For CC(NC(=O)CNC(=S)N(Cc1ccccc1)Cc1cccnc1)c1ccccc1 (configuration not stated) the results were CSC inhib -2.2, T cruzi inh 54.5*, NLRP3 yeast inh 11.2, Mdm2 MdmX PPI 5.4, Beta apoptosis -2.5 and Calb FLC 4.5.
`Cc1cc(C)nc(-n2nc(C)c(Sc3ccc(F)cc3)c2N)n1` gave CSC inhib -14.8, T cruzi inh 58.1*, Beta apoptosis 40.5 and Calb FLC -27.8.
`OC1(C(F)(F)F)CC(c2ccc3ccccc3c2)=NO1` (configuration not stated) gave CSC inhib 0.2, T cruzi inh 8.3, NLRP3 yeast inh 1.7, Mdm2 MdmX PPI 18.8, Beta apoptosis -6.0 and Calb FLC -1.7.
Screening CCOc1ccc(N(C)S(=O)(=O)c2ccc3[nH]cc(C(=O)NCC4CCCO4)c(=O)c3c2)cc1 (configuration not stated) returned CSC inhib 0.3, T cruzi inh 13.1, NLRP3 yeast inh 6.0, Mdm2 MdmX PPI 16.9, Beta apoptosis -4.5 and Calb FLC -2.8.
CC(C)Cn1c(N)cc(=O)n(C)c1=O was read as CSC inhib -7.4, T cruzi inh 0.9, NLRP3 yeast inh 20.2, Mdm2 MdmX PPI 16.4, Beta apoptosis -5.2 and Calb FLC 9.3.
